Assay results taken from ChEMBL document CHEMBL3792308, “Synthesis and Evaluation of 2,6-Modified Purine 2'-C-Methyl Ribonucleosides as Inhibitors of HCV Replication” (ACS Med Chem Lett, 2016).
Activity calls are given as the source filed them. The rule behind the calls is not given here.

How the values were obtained:
Hepatitis C virus = experiment: Antiviral activity against HCV infected in HuH7 Clone B cells assessed as inhibition of viral replication after 5 days by RT-PCR method; assay type: functional, organism-based, Hepacivirus hominis; settings: 120 h
How it was run: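 Huh7 cells carrying a subgenomic HCV replicon; HCV RNA extracted and amplified to measure replication inhibition. Tested up to 10 μM, and EC50 and EC90 are reported.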

[1] = Cytotoxicity against human PBMC after 6 days by trypan blue exclusion assay; assay type: cell-based; settings: PBMC (peripheral blood mononuclear cells)
[2] = Cytotoxicity against human CEM cells after 6 days by trypan blue exclusion assay; assay type: cell-based; settings: CEM (CCRF-CEM) cells
[3] = Cytotoxicity against African green monkey Vero cells after 3 days by hemocytometry; assay type: cell-based; settings: chlorocebus sabaeus
[4] = Cytotoxicity against human HuH7 cells infected with HCV assessed as reduction in cellular rRNA level after 96 hrs by qRT-PCR analysis; assay type: cell-based, Huh-7
How it was run: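 Huh7 toxicity was read in the same wells as the replicon assay, by extracting and amplifying cellular rRNA alongside HCV RNA.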

[5] = Drug metabolism in human HuH7 cells assessed as nucleoside monophosphate derivative formation at 50 uM after 4 hrs by LC-MS/MS analysis; assay type: ADME, cell-based; settings: huh-7, 4 h
How it was run: (§1)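 Huh7 cells incubated with 50 μM compound for 4 h at 37 °C, then washed with phosphate-buffered saline. Intracellular metabolites extracted with 70% ice-cold methanol in water and identified by LC–MS/MS, with nucleoside mono-, di- and triphosphate levels quantified.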

[6] = Drug metabolism in human HuH7 cells assessed as nucleoside diphosphate derivative formation at 50 uM after 4 hrs by LC-MS/MS analysis; assay type: ADME, cell-based; settings: huh-7, 4 h; how it was run: as §1
[7] = Drug metabolism in human HuH7 cells assessed as nucleoside triphosphate derivative formation at 50 uM after 4 hrs by LC-MS/MS analysis; assay type: ADME, cell-based; settings: huh-7, 4 h; how it was run: as §1
[8] = Drug level in human HuH7 cells treated with 2-Amino-6-[N-(t-butyloxycarbonyl)aminoxy]-9H-(2'-C-methyl-beta-D-ribofuranosyl)-purine at 50 uM after 4 hrs by LC-MS/MS analysis; assay type: ADME, cell-based; settings: huh-7, 4 h; how it was run: as §1
[9] = Drug level in human HuH7 cells treated with Ethyl((((2R,3S,4R,5R)-5-(2-amino-6-(((tert-butoxycarbonyl)amino)oxy)-9H-purin-9-yl)-3,4-dihydroxy-4-methyltetrahydrofuran-2-yl)methoxy)(phenoxy)phosphoryl)-Lalaninate at 50 uM after 4 hrs by LC-MS/MS analysis; assay type: ADME, cell-based; settings: huh-7, 4 h; how it was run: as §1
[10] = Drug metabolism in human HuH7 cells assessed as 2'-beta-C-methylguanosine-5'-triphosphate formation at 50 uM after 4 hrs by LC-MS/MS analysis; assay type: ADME, cell-based; settings: huh-7, 4 h; how it was run: as §1
[11] = Drug metabolism in human HuH7 cells assessed as formation of ((2R,3R,4R,5R)-5-(6-amino-2-fluoro-9H-purin-9-yl)-3,4-dihydroxy-4-methyltetrahydrofuran-2-yl)methyl tetrahydro triphosphate at 50 uM after 4 hrs by LC-MS/MS analysis; assay type: ADME, cell-based; settings: huh-7, 4 h; how it was run: as §1
[12] = Inhibition of HCV C-terminal his-tagged NS5B delta21 RNA dependent RNA polymerase assessed as inhibition of full-length 20mer RNA product formation after 120 mins by PAGE method in presence of 32P-radiolabeled GpG primer; set-up: species or system Hepacivirus hominis
How it was run: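 HCV NS5B polymerase RNA synthesis on a 20mer RNA template, run with increasing triphosphate concentrations up to 100 μM. Products resolved to follow incorporation and pausing sites opposite template uridines.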

Homo sapiens = species on record: Homo sapiens; experiment: Inhibition of host RNA polymerase 2 (unknown origin) up to 100 uM
How it was run: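 Host RNA polymerase II was tested with nucleoside triphosphate up to 100 μM. α-Amanitin served as the positive control.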

[13] = target: DNA-directed RNA polymerase, mitochondrial (Homo sapiens) (UniProt O00411); experiment: Activity at human mitochondrial RNA polymerase assessed as compound incorporation into RNA up to 100 uM relative to ATP
Sequence of DNA-directed RNA polymerase, mitochondrial (Homo sapiens) (O00411 whole entry): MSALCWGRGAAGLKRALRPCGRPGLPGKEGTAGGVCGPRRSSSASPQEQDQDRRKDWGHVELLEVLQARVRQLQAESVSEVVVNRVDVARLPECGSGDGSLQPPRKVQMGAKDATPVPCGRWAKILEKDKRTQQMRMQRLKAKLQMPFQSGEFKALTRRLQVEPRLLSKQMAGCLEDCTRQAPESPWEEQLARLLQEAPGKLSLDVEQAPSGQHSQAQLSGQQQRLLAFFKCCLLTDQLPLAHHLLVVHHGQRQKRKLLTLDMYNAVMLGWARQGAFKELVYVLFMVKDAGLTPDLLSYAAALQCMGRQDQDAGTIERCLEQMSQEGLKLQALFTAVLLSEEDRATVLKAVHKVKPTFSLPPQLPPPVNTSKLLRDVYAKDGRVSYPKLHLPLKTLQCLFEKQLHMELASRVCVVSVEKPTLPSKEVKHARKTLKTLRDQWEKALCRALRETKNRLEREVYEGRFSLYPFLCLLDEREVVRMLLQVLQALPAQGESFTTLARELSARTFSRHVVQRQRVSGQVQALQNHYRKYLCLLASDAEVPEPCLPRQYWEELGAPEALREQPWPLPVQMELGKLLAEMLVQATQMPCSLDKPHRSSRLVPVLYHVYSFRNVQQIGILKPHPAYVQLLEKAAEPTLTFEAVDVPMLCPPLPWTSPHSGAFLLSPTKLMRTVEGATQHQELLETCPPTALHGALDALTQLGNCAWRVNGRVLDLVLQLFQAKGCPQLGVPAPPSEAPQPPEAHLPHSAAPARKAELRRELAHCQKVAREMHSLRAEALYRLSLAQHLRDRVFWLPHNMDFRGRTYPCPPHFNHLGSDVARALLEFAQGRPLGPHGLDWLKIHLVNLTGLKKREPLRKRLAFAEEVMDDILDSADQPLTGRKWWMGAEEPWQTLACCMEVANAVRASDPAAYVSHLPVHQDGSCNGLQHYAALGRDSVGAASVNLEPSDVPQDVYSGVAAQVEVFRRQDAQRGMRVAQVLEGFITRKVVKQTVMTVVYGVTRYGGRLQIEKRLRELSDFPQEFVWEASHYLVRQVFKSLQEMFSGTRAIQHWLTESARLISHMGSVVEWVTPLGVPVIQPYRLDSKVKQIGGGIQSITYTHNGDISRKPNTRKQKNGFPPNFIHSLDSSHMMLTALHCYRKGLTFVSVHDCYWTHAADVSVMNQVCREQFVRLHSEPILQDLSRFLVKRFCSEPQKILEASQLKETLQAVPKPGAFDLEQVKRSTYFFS
How it was run: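 Human mitochondrial RNA polymerase (POLRMT) incorporation of nucleoside triphosphate, tested up to 100 μM and expressed as percent incorporation normalized to ATP.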

[14] = Drug level in human HuH7 cells treated with (2R,3R,4R,5R)-2-(6-amino-2-fluoro-9H-purin-9-yl)-5-(hydroxymethyl)-3-methyltetrahydrofuran-3,4-diol at 50 uM after 4 hrs by LC-MS/MS analysis; assay type: ADME, cell-based; settings: huh-7, 4 h; how it was run: as §1
[15] = Drug level in human HuH7 cells treated with Ethyl((((2R,3R,4R,5R)-5-(6-amino-2-fluoro-9H-purin-9-yl)-3,4-dihydroxy-4-methyltetrahydrofuran-2-yl)methoxy)(phenoxy)phosphoryl)-L-alaninate at 50 uM after 4 hrs by LC-MS/MS analysis; assay type: ADME, cell-based; settings: huh-7, 4 h; how it was run: as §1
[16] = Inhibition of host RNA polymerase 2 (unknown origin); set-up: species or system Homo sapiens
How it was run: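 Host RNA polymerase II inhibition assay with the nucleoside triphosphate tested at concentrations up to 100 μM. α-Amanitin was included as the positive control.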

Compound	EC50 (Hepatitis C virus) [nM]	EC90 (Hepatitis C virus) [µM]	CC50 at 144 h [1] [µM]	CC50 at 144 h [2] [µM]	CC50 at 72 h [3] [µM]	CC50 at 96 h [4] [µM]	further results
CCOC(=O)[C@H](C)NP(=O)(OC[C@H]1O[C@@H](n2cnc3c(N)nc(N=[N+]=[N-])nc32)[C@](C)(O)[C@@H]1O)Oc1ccccc1 (some centres not stated)	2300	3	> 100	> 100	> 100	> 10	Drug metabolism [5]: metabolite_detected; Drug metabolism [6]: metabolite_detected; Drug metabolism [7]: metabolite_detected
C[C@@]1(O)[C@H](O)[C@@H](COP(=O)(O)OP(=O)(O)OP(=O)(O)O)O[C@H]1n1cnc2c(=O)[nH]c(N)nc21 [INX-09114]	–	–	–	–	–	–	Drug metabolism [8]: metabolite_detected; Drug metabolism [9]: metabolite_detected
CC(C)(C)OC(=O)NOc1nc(N)nc2c1ncn2[C@@H]1O[C@H](CO)[C@@H](O)[C@@]1(C)O	900	8.4	> 100	> 100	> 100	> 10	Drug metabolism [10]: metabolite_detected
CCOC(=O)[C@H](C)NP(=O)(OC[C@H]1O[C@@H](n2cnc3c(N)nc(F)nc32)[C@](C)(O)[C@@H]1O)Oc1ccccc1 (some centres not stated)	2700	8.3	> 100	> 100	> 100	> 10	Drug metabolism [5]: metabolite_detected; Drug metabolism [6]: metabolite_detected; Drug metabolism [7]: metabolite_detected; Drug metabolism [11]: metabolite_detected
C[C@@]1(O)[C@H](O)[C@@H](COP(=O)(O)OP(=O)(O)OP(=O)(O)O)O[C@H]1n1cnc2c(N)nc(F)nc21	–	–	–	–	–	–	Ki [12]: 32 µM; inhibition (Homo sapiens): inactive; Activity [13]: 11%; Drug metabolism [14]: metabolite_detected; Drug metabolism [15]: metabolite_detected
CCOC(=O)[C@H](C)NP(=O)(OC[C@H]1O[C@@H](n2cnc3c(N)nc(OC)nc32)[C@](C)(O)[C@@H]1O)Oc1ccccc1 (some centres not stated)	1000	2.8	> 100	> 100	> 100	> 10	Drug metabolism [5]: metabolite_detected; Drug metabolism [6]: metabolite_detected; Drug metabolism [7]: metabolite_detected
C[C@@]1(O)[C@H](O)[C@@H](CO)O[C@H]1n1cnc2c(N)nc(F)nc21	> 10000	> 10	> 100	> 100	> 100	> 10	Drug metabolism [11]: metabolite_detected
CCOC(=O)[C@H](C)NP(=O)(OC[C@H]1O[C@@H](n2cnc3c(ONC(=O)OC(C)(C)C)nc(N)nc32)[C@](C)(O)[C@@H]1O)Oc1ccccc1 (some centres not stated)	300	0.9	> 100	39	> 100	> 10	Drug metabolism [10]: metabolite_detected
C[C@@]1(O)[C@H](O)[C@@H](CO)O[C@H]1n1cnc2c(N=[N+]=[N-])nc(N)nc21	> 10000	> 10	> 100	> 100	> 100	> 10	–
C[C@@]1(O)[C@H](O)[C@@H](CO)O[C@H]1n1cnc2c(NO)nc(N)nc21	300	5.5	> 100	> 100	> 100	> 10	–
CCOC(=O)[C@H](C)NP(=O)(OC[C@H]1O[C@@H](n2cnc3c(P(=O)(OCC)OCC)nc(N)nc32)[C@](C)(O)[C@@H]1O)Oc1ccccc1 (some centres not stated)	> 10000	> 10	> 100	> 100	> 100	> 10	–
COc1nc(OC)c2ncn([C@@H]3O[C@H](CO)[C@@H](O)[C@@]3(C)O)c2n1	> 10000	> 10	> 100	> 100	> 100	> 10	–
C=C(OCC)c1nc(N)nc2c1ncn2[C@@H]1O[C@H](CO)[C@@H](O)[C@@]1(C)O	> 10000	> 10	> 100	> 100	> 100	> 10	–
CC(C)(CO)C(=O)SCCOP(=O)(NCc1ccccc1)OC[C@H]1O[C@@H](n2cnc3c(=O)[nH]c(N)nc32)[C@](C)(O)[C@@H]1O (some centres not stated)	300	0.9	> 100	> 100	> 100	> 100	–
C[C@@]1(O)[C@H](O)[C@@H](CO)O[C@H]1n1cnc2c(N)nc(ONC(=O)OCc3ccccc3)nc21	> 10000	> 10	> 100	> 100	> 100	> 10	–
COc1nc(N)nc2c1ncn2[C@@H]1O[C@H](COP(=O)(N[C@@H](C)C(=O)OCC(C)(C)C)Oc2cccc3ccccc23)[C@@H](O)[C@@]1(C)O (some centres not stated) [BMS-986094]	20	0.04	4.5	8	14	0.8	–
COc1nc(N)c2ncn([C@@H]3O[C@H](CO)[C@@H](O)[C@@]3(C)O)c2n1	> 10000	> 10	> 100	> 100	> 100	> 10	–
CCOP(=O)(OCC)c1nc(N)nc2c1ncn2[C@@H]1O[C@H](CO)[C@@H](O)[C@@]1(C)O	> 10000	> 10	> 100	> 100	> 100	> 10	–
CC[C@H](C)[C@@H]1NC(=O)CNC(=O)[C@@H]2Cc3c([nH]c4cc(O)ccc34)[S+]([O-])C[C@H](NC(=O)CNC1=O)C(=O)N[C@@H](CC(N)=O)C(=O)N1C[C@H](O)C[C@H]1C(=O)N[C@@H]([C@@H](C)[C@@H](O)CO)C(=O)N2 (some centres not stated)	–	–	–	–	–	–	IC50 [16]: 2.5 nM
